Measurements as given in publication PMC7480958 (ACS chemical biology, 2020).

Columns and labels:
[1] = test system: H-460 lung cancer cell line; assay: H-460 lung cancer cell cytotoxicity assay; assay type: cell-based; settings: read-out: Cytotoxic activity IC50
bovine trypsin = assay: Protease activity assay, trypsin; assay type: biochemical; settings: incubated with up to 20 μM
Summary of the method: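 Bovine trypsin in DPBS pH 7.4 with 0.01% Tween-20 and 2 mM DTT was preincubated for 30 min at 22°C with an equal volume of 3-fold serial dilutions of the test compound (DMSO stock; final 20 μM to 339 pM). The mix was added to z-Leu-Arg-Arg-AMC (final 100 μM; enzyme 10 nM). AMC fluorescence (360/460 nm) was read every 3 min at 22°C, and the rate (RFU/s) was taken over 30 min.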

proteinase K = proteinase K (Parengyodontium album, UniProt P06873); assay: Protease activity assay, proteinase K; assay type: biochemical, Engyodontium album
Chain of proteinase K (P06873 106-384): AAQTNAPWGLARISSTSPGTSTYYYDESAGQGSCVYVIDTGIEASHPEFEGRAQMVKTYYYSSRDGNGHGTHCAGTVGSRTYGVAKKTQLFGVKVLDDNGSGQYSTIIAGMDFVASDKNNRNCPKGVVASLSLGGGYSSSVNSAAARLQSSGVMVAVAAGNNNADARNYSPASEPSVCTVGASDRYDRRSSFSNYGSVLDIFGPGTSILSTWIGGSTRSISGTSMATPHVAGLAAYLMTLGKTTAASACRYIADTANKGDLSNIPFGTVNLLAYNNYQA

human chymotrypsin = human chymotrypsin (Homo sapiens, UniProt P17538); assay: Protease activity assay, chymotrypsin; assay type: biochemical; settings: isoleucine in 1 versus valine in 2 and 3
Chain of human chymotrypsin (P17538 19-263): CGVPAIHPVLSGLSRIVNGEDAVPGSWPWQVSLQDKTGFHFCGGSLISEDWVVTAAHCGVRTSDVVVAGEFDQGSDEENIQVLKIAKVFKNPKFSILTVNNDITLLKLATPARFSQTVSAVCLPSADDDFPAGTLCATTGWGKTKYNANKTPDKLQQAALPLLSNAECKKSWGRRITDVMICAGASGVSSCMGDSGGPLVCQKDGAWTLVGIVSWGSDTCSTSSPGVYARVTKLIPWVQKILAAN

SMILES	IC50 [1] [µM]	Inhibition of bovine trypsin (bovine trypsin)	IC50 (proteinase K) [µM]	Fold reduction in potency for chymotrypsin (human chymotrypsin) [fold]
C/C=C1\NC(=O)[C@@H](NC(=O)[C@@H](NC(=O)C/C(=C/Cl)CC)C(C)C)[C@@H](C)OC(=O)[C@H](C(C)C)NC(=O)[C@H](Cc2ccc(O)cc2)N(C)C(=O)[C@H](Cc2ccccc2)N2C(=O)[C@H](CC[C@H]2O)NC1=O [Tutuilamide C (3), tutuilamide C]	4.78 ± 0.45	no inhibition	–	–
C/C=C1\NC(=O)[C@@H](NC(=O)[C@@H](NC(=O)[C@H](C)NC(=O)C/C(C)=C/Cl)C(C)C)[C@@H](C)OC(=O)[C@H](C(C)C)NC(=O)[C@H](Cc2ccc(O)cc2)N(C)C(=O)[C@H](Cc2ccccc2)N2C(=O)[C@H](CC[C@H]2O)NC1=O [Tutuilamide B (2), tutuilamide B]	1.27 ± 0.21	no inhibition	–	–
C/C=C1\NC(=O)[C@@H](NC(=O)[C@H](CCC(N)=O)NC(=O)CCCCC)[C@@H](C)OC(=O)[C@H](C(C)C)NC(=O)[C@H](Cc2ccc(O)cc2)N(C)C(=O)[C@H](Cc2ccccc2)N2C(=O)[C@H](CC[C@H]2O)NC1=O [Lyngbyastatin 7, lyngbyastatin 7]	–	–	1.57	–
C/C=C1\NC(=O)[C@@H](NC(=O)[C@@H](NC(=O)[C@H](C)NC(=O)C/C(C)=C/Cl)[C@@H](C)CC)[C@@H](C)OC(=O)[C@H](C(C)C)NC(=O)[C@H](Cc2ccc(O)cc2)N(C)C(=O)[C@H](Cc2ccccc2)N2C(=O)[C@H](CC[C@H]2O)NC1=O [Tutuilamide A (1), tutuilamide A]	0.53 ± 0.04	no inhibition	–	2
